# Experimental data taken from ChEMBL document CHEMBL1126247, “Iodoaminopotentidine and related compounds: a new class of ligands with high affinity and selectivity for the histamine H2 receptor” (J Med Chem, 1992).
# Assays:
# [1] = target: Histamine H2 receptor (Cavia porcellus) (UniProt P47747); assay: Histamine H2 receptor antagonistic activity at a concentration of 0.1 uM on the isolated guinea pig right atrium.; type: functional, tissue-based; details: Cardiac atrium
# [2] = target: Histamine H2 receptor (Cavia porcellus) (UniProt P47747); assay: Inhibition of the positive chronotropic response (histamine H2 receptor antagonism) of guinea pig right atrium relative to cimetidine.; type: functional, tissue-based; details: Cardiac atrium
# Histamine H1 receptor = Histamine H1 receptor (Cavia porcellus, UniProt P31389); assay: (§1) Histamine H1 receptor antagonistic activity on the isolated guinea pig ileum determined by Schild plot.; type: functional, tissue-based; details: read-out: pA2 (converted)
# In short: (§2)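 Whole proximal guinea pig ileum segments in Tyrode's solution gassed with 95% O2/5% CO2, isotonic recording at 10 mN load. Cumulative histamine (0.01-3 μM) curves. Antagonist applied 10 min before the curve. pK_B from concentration ratio, or pA2 by Schild plot.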
# Histamine H2 receptor [3] = target: T1, Histamine H2 receptor (Cavia porcellus, UniProt P47747); assay: Inhibition of [125I]APT binding to H2 receptors in guinea pig cerebral membranes.; type: cell membranes
# In short: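 Striatal membranes from male Hartley guinea pigs (200-300 g) in 50 mM sodium/potassium phosphate, pH 7.5, with 0.1% gelatin. Stopped with cold buffer containing 0.1% BSA, then filtered on polyethylenimine-treated glass-fiber filters and γ-counted. Azido compounds handled under dim light.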
# [4] = target: Histamine H2 receptor (Cavia porcellus) (UniProt P47747); assay: Histamine H2 receptor antagonistic activity on the isolated guinea pig right atrium determined by Schild plot.; type: functional, tissue-based; details: Cardiac atrium
# [5] = target: Histamine H2 receptor (Cavia porcellus) (UniProt P47747); assay: Histamine H2 receptor antagonism at a concentration of 1 umolar on the isolated guinea pig right atrium.; type: functional, tissue-based; details: Cardiac atrium
# [6] = target: Muscarinic acetylcholine receptor M3 (Cavia porcellus) (UniProt Q8VH26); assay: Muscarinic acetylcholine receptor M3 antagonistic activity at concentrations of 10 and 30 uM on the isolated guinea pig iluem.; type: functional
# In short: (§3)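 Guinea pig proximal ileum, isotonic recording under a 10 mN load in gassed Tyrode's solution. Cumulative carbachol (3-300 nM) curves as reference agonist. Antagonist incubated 10 min. pK_B calculated from concentration ratio, or pA2 by Schild plot.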
# [7] = target: Histamine H2 receptor (Cavia porcellus) (UniProt P47747); assay: Histamine H2 receptor antagonistic activity at concentrations of 0.1,0.3 and 1 uM on the isolated guinea pig right atrium.; type: functional, tissue-based; details: Cardiac atrium
# [8] = target: Histamine H2 receptor (Cavia porcellus) (UniProt P47747); assay: Potency to inhibit the positive chronotropic response (H2-antagonism) of guinea pig right atrium relative to cimetidine.; type: functional, tissue-based; details: Cardiac atrium
# [9] = target: Histamine H1 receptor (Cavia porcellus) (UniProt P31389); assay: Histamine H1 receptor antagonistic activity on the isolated guinea pig ileum determined by Schild plot.
# Target sequence in this assay (P31389 whole entry, looked up): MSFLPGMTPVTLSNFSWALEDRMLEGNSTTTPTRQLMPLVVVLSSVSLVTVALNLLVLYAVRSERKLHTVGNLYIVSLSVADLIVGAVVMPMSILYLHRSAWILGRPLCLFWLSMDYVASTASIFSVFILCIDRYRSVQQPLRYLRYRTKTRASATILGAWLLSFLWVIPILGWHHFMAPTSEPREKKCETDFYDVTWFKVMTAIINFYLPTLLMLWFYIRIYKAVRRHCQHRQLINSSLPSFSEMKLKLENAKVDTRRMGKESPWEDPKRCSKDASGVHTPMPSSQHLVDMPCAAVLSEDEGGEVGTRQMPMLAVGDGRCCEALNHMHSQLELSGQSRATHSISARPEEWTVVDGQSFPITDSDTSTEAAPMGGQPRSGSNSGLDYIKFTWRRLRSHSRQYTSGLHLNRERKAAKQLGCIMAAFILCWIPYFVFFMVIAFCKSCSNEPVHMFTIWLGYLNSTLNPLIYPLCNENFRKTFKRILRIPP
# [10] = target: Serotonin 2 (5-HT2) receptor (Rattus norvegicus) (UniProt P30994+P08909+P14842); assay: (§4) 5-hydroxytryptamine 2 receptor antagonistic activity on the rat tail artery determined by Schild plot.; type: functional, tissue-based
# In short: (§5)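 Endothelium-denuded ventral tail artery segments from male Wistar rats (280-350 g), resting force 5 mN, 120 min equilibration with one 1 μM 5-HT priming. Two to three cumulative 5-HT (0.01-10 μM) curves per preparation.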
# [11] = target: Serotonin 2 (5-HT2) receptor (Rattus norvegicus, UniProt P30994+P08909+P14842); assay: as §4; type: functional, tissue-based; in short: as §5
# [12] = target: Adrenergic receptor alpha-1 (Rattus norvegicus) (UniProt P15823+P23944+P43140); assay: (§6) Alpha-1 adrenergic receptor antagonistic activity on the rat aorta determined by Schild plot.; type: functional, tissue-based
# In short: (§7)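 Endothelium-denuded thoracic aortic rings from the same rats, mounted isometrically, resting force 20 mN. Equilibration 140 min with two primings of 0.1 μM (R)-phenylephrine. Cumulative (R)-phenylephrine (0.003-10 μM) curves recorded with 1 μM (±)-propranolol present.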
# [13] = target: T2, Adrenergic receptor alpha-1 (Rattus norvegicus, UniProt P15823+P23944+P43140); assay: as §6; type: functional, tissue-based; in short: as §7
# T2 sequence (P15823 whole entry): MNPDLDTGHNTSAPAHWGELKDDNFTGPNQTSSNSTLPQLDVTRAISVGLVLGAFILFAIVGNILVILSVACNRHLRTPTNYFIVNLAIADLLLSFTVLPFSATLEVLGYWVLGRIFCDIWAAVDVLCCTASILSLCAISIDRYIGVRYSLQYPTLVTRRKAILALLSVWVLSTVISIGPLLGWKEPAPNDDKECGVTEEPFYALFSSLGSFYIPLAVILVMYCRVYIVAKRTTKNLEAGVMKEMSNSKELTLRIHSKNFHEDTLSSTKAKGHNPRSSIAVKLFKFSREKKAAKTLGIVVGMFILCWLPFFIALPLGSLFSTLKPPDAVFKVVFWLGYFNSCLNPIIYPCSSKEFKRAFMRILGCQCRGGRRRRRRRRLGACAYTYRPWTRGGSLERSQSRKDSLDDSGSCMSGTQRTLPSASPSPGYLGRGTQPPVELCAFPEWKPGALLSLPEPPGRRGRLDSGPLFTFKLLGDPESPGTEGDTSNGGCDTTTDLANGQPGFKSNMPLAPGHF
# T2 sequence (P23944 whole entry): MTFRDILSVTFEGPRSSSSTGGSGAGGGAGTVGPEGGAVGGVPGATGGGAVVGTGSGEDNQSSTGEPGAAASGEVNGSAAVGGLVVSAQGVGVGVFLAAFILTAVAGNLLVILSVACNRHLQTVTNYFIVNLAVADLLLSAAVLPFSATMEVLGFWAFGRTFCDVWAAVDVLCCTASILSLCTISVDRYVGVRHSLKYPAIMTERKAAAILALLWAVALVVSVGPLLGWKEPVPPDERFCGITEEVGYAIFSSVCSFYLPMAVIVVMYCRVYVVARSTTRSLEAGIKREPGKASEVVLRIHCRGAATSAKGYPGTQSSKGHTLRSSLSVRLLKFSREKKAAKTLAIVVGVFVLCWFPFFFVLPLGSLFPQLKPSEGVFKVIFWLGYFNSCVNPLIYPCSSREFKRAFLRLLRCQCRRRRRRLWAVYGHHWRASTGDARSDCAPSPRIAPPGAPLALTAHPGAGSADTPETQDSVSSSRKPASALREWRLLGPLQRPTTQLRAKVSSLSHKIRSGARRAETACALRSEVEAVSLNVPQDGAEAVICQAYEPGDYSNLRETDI
# T2 sequence (P43140 whole entry): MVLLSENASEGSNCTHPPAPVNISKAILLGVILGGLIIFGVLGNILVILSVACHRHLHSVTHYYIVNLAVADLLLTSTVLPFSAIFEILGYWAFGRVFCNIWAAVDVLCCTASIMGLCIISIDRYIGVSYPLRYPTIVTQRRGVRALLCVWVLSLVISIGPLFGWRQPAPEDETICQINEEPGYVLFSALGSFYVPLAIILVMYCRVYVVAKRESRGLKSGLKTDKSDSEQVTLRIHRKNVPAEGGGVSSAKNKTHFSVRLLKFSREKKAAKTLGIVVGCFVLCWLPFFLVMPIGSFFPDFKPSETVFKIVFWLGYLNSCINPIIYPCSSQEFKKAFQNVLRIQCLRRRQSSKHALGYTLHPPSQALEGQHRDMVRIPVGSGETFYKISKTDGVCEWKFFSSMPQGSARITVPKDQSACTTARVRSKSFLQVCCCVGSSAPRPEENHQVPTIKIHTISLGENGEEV
# [14] = target: Beta-1 adrenergic receptor (Cavia porcellus) (UniProt B0FL73); assay: Beta-1 Adrenergic receptor antagonistic activity at concentrations of 10 and 30 uM on the isolated guinea pig right atrium.; type: functional, tissue-based; details: Cardiac atrium
# In short: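 Spontaneously beating guinea pig right atrium, isometric recording of chronotropic response. Cumulative isoprenaline (0.1-30 nM) curves as reference agonist. Incubation handled as in the H2 protocol. pK_B = -log[antagonist] + log(concentration ratio - 1).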
# [15] = target: Histamine H1 receptor (Cavia porcellus) (UniProt P31389); assay: Histamine H1 receptor antagonistic activity at a concentration of 3 and 10 uM on the isolated guinea pig iluem.; type: functional; in short: as §2
# Target sequence in this assay (P31389 whole entry): as the sequence (P31389 whole entry, looked up) above
# [16] = target: Histamine H2 receptor (Cavia porcellus) (UniProt P47747); assay: Histamine H2 receptor antagonistic activity at concentrations of 0.03,0.1 and 0.3 uM on the isolated guinea pig right atrium.; type: functional, tissue-based; details: Cardiac atrium
# [17] = target: Muscarinic acetylcholine receptor M3 (Cavia porcellus) (UniProt Q8VH26); assay: muscarinic acetylcholine receptor M3 antagonistic activity at concentrations of 10 and 30 uM on the isolated guinea pig iluem.; type: functional; in short: as §3
# [18] = target: Histamine H1 receptor (Cavia porcellus) (UniProt P31389); assay: as §1; type: functional, tissue-based; in short: as §2
# Target sequence in this assay (P31389 whole entry): as the sequence (P31389 whole entry, looked up) above
# [19] = target: Histamine H2 receptor (Cavia porcellus) (UniProt P47747); assay: Histamine H2 receptor antagonistic activity at concentrations of 0.03 and 0.1 uM on the isolated guinea pig right atrium.; type: functional, tissue-based; details: Cardiac atrium
# [20] = target: Muscarinic acetylcholine receptor M3 (Cavia porcellus, UniProt Q8VH26); assay: muscarinic acetylcholine receptor M3-antagonistic activity on the isolated guinea pig ileum determined by Schild plot.; type: functional, tissue-based; details: read-out: pA2 (converted); in short: as §3
# [21] = target: Muscarinic acetylcholine receptor M3 (Cavia porcellus) (UniProt Q8VH26); assay: muscarinic acetylcholine receptor M3 antagonistic activity on the isolated guinea pig ileum determined by Schild plot.; type: functional, tissue-based; in short: as §3
# Histamine H2 receptor [22] = target: T1, Histamine H2 receptor; assay: Histamine H2 receptor antagonistic activity on the isolated guinea pig right atrium.; details: read-out: pA2 (converted)
# [23] = target: Histamine H2 receptor (Cavia porcellus) (UniProt P47747); assay: Histamine H2 receptor antagonistic activity at a concentration of 0.03 and 1 uM on the isolated guinea pig right atrium.; type: functional, tissue-based; details: Cardiac atrium
# [24] = Inhibition of the positive chronotropic response (H2-antagonism) of guinea pig right atrium relative to cimetidine.; type: functional, Cavia porcellus, Cardiac atrium
# [25] = target: Histamine H2 receptor (Cavia porcellus) (UniProt P47747); assay: Histamine H2 receptor antagonistic activity at a concentration of 30 uM on the isolated guinea pig right atrium.; type: functional, tissue-based; details: Cardiac atrium
# [26] = target: Histamine H2 receptor (Cavia porcellus) (UniProt P47747); assay: Histamine H2 receptor antagonistic activity at a concentration of 0.3 uM on the isolated guinea pig right atrium; type: functional, tissue-based; details: Cardiac atrium
# [27] = target: Muscarinic acetylcholine receptor M3 (Cavia porcellus) (UniProt Q8VH26); details: 10 uM
# [28] = target: Histamine H2 receptor (Cavia porcellus) (UniProt P47747); details: Cardiac atrium
# Histamine H2 receptor (Cavia porcellus), sequence (P47747 whole entry): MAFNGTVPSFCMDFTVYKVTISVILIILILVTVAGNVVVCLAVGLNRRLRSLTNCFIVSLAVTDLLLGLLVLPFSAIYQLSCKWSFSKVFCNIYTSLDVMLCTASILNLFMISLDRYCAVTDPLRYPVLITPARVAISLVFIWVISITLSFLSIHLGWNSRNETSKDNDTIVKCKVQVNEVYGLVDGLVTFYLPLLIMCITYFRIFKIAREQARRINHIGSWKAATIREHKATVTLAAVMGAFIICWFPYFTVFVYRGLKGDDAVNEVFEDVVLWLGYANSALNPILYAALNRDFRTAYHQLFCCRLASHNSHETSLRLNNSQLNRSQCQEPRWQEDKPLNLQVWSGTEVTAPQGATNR
# Muscarinic acetylcholine receptor M3 (Cavia porcellus), sequence (Q8VH26 1-587): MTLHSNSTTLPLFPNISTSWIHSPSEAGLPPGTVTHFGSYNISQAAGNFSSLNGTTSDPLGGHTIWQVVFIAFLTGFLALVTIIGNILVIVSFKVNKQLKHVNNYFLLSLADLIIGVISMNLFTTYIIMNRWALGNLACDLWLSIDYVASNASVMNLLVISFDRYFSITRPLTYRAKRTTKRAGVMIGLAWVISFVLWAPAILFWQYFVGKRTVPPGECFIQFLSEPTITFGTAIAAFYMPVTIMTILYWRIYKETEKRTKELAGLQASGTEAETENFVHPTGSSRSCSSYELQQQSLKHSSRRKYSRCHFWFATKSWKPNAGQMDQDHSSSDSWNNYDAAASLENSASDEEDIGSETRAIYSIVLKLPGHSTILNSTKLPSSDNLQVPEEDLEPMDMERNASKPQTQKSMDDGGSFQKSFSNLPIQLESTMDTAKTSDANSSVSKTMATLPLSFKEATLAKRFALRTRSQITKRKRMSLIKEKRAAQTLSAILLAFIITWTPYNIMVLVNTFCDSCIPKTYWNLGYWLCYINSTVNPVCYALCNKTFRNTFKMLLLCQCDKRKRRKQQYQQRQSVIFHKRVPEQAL
# T1 sequence (P47747 whole entry): as the sequence (P47747 whole entry) above
# Histamine H1 receptor, sequence (P31389 whole entry): as the sequence (P31389 whole entry, looked up) above
# Beta-1 adrenergic receptor (Cavia porcellus), sequence (B0FL73 1-467): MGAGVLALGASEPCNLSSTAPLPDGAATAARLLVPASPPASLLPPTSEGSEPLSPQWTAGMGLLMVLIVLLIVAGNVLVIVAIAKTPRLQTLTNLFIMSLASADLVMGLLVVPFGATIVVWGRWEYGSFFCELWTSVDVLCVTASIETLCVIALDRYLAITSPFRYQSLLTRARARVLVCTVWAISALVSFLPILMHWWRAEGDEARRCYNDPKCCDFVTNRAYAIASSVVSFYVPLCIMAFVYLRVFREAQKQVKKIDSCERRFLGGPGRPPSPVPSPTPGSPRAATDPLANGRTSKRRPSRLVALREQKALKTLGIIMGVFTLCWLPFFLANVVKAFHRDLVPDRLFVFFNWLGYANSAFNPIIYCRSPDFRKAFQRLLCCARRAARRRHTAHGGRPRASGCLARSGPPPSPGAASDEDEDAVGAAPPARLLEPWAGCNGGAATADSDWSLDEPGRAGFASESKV
# Serotonin 2 (5-HT2) receptor (Rattus norvegicus), sequence (P08909 whole entry, looked up): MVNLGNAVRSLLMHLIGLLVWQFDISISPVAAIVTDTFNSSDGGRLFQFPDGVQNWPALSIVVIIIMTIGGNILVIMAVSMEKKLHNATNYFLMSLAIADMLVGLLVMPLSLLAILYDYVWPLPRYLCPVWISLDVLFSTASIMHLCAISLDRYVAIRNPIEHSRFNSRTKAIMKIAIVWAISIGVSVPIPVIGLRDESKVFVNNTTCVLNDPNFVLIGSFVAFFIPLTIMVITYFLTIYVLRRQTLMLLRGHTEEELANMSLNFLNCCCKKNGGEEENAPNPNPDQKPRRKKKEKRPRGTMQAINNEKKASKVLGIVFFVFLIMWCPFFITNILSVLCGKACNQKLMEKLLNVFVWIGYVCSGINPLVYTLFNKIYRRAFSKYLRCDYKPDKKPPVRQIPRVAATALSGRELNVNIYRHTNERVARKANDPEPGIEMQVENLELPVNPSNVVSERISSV
# Serotonin 2 (5-HT2) receptor (Rattus norvegicus), sequence (P14842 whole entry, looked up): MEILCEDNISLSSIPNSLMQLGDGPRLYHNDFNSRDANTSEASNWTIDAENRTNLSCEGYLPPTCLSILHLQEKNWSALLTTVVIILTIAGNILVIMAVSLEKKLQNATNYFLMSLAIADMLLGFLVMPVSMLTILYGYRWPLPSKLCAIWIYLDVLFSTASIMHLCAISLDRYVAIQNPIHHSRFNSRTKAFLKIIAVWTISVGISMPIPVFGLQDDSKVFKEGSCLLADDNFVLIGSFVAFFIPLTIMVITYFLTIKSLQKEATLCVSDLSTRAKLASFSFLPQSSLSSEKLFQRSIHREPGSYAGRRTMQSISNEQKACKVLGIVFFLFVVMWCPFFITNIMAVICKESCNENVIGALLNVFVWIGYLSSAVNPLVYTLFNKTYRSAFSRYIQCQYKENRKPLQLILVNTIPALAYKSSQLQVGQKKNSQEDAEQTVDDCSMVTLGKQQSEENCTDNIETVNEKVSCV
# Serotonin 2 (5-HT2) receptor (Rattus norvegicus), sequence (P30994 whole entry, looked up): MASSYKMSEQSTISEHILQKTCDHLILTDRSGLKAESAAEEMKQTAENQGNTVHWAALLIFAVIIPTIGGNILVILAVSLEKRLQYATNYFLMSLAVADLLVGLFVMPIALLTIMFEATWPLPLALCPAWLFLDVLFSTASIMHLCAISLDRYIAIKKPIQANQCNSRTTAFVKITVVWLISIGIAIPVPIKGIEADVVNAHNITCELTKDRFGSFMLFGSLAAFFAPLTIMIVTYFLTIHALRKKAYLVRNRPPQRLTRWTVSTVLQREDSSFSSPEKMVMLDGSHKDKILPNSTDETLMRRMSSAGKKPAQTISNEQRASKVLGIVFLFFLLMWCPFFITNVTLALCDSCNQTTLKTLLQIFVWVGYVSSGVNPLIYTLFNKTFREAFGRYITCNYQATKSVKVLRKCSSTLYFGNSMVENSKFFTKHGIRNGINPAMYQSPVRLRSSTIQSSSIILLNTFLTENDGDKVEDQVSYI
# Muscarinic acetylcholine receptor M3, sequence (Q8VH26 whole entry): as the sequence (Q8VH26 1-587) above
structure (smiles),measurement,setting,value
N#CN/C(=N\CCNc1ccccc1[N+](=O)[O-])NCCCOc1cccc(CN2CCCCC2)c1,pKB,[1],7.45
same,Relative potency,[2],1120%
N#CN/C(=N\CCNC(=O)c1ccc(N)cc1)NCCCOc1cccc(CN2CCCCC2)c1 [AMINOPOTENTIDINE],Kb,Histamine H1 receptor,26.9 µM
same,Ki,Histamine H2 receptor [3],0.00977 µM
same,Slope,[4],1.09
same,pKB,[5],7.22
same,pKB,[6],5.16
same,pKB,[7],7.28
same,Relative potency,[8],660%
same,Slope,[9],0.88
N#CN/C(=N\CCNC(=O)c1ccc(N)c(I)c1)NCCCOc1cccc(CN2CCCCC2)c1,Slope,[10],1.09
same,pA2,[11],6.06
same,Slope,[12],1.29
same,pA2,[13],5.59
same,pKB,[14],4.77
same,pKB,[15],5.96
same,Slope,[4],0.9
same,pKB,[16],7.52
same,pKB,[17],5.49
same,Relative potency,[2],1440%
N#CN/C(=N\CCNC(=O)c1cc(I)c(N)c(I)c1)NCCCOc1cccc(CN2CCCCC2)c1,Slope,[18],0.91
same,Kb,Histamine H1 receptor,1.58 µM
same,pKB,[19],7.79
same,Kb,[20],1.7 µM
same,Slope,[21],1.04
same,Relative potency,[2],2460%
same,Kb,Histamine H2 receptor [22],0.0162 µM
N#CN/C(=N\CCNc1ccccc1[N+](=O)[O-])NCCCCOc1cccc(CN2CCCCC2)c1,pKB,[23],8.04
same,Relative potency,[2],4360%
N#CN/C(=N\CCCOc1cccc(CN2CCCCC2)c1)N1CCN(C(=O)c2ccccc2)CC1,Relative potency,[24],6%
same,pKB,[25],5.16
N#CN/C(=N\CCNC(=O)c1cccc(I)c1)NCCCOc1cccc(CN2CCCCC2)c1,pKB,[26],7.57
same,Relative potency,[8],1480%
same,pKB,[27],5.61
same,pKB,[28],7.62
same,Slope,[9],1.25
